Values after ≈ are worked out from the molar mass of the structure shown.
Legend:
[1] = tested on: Staphylococcus aureus; experiment: Antibacterial activity against Staphylococcus aureus after 24 hrs by broth dilution method; assay type: functional
Procedure, shortened: (§1)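 NCCLS broth dilution in 96-well microtitre plates. Inoculum adjusted with sterile saline to 1.0×10^5 c.f.u./ml. Compounds dissolved in DMSO, with a broth-plus-DMSO solvent control. Incubated 24 h at 37 °C. MIC is the lowest concentration without visible growth. For MBC, clear wells were plated on Mueller Hinton agar for 24 h at 37 °C; MBC is the lowest concentration with no colonies. Duplicates, repeated three times; values in μg/ml.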

[2] = tested on: Escherichia coli; experiment: Antibacterial activity against Escherichia coli after 24 hrs by broth dilution method; assay type: functional; procedure, shortened: as §1
[3] = tested on: HepG2; experiment: Cytotoxicity against human HepG2 cells after 48 hrs by sulforhodamine B assay; assay type: functional, cell-based; conditions: HepG2, 48 h
Procedure, shortened: (§2)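 SRB assay. Cells seeded at 10⁴ cells/well and left 24 h to attach. Exposed to 0, 1, 2.5, 5 and 10 μg/ml for 48 h at 37 °C in humidified 5% CO₂. Fixed with trichloroacetic acid and stained 30 min with 0.4% SRB in 1% acetic acid. Washed with 1% acetic acid; bound dye extracted with Tris EDTA and absorbance read. IC50 taken from surviving fraction versus concentration curves.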

[4] = tested on: HCT-116; experiment: Cytotoxicity against human HCT116 cells after 48 hrs by sulforhodamine B assay; assay type: functional, cell-based; conditions: HCT-116, 48 h; procedure, shortened: as §2

Row | Structure (SMILES) | MIC [1] [µg/mL] | MIC [2] [µg/mL] | MBC [1] [µg/mL] | MBC [2] [µg/mL] | IC50 [3] [µg/mL] | IC50 [4] [µg/mL]
1 | Nn1c(S)nnc1-c1ccc([N+](=O)[O-])o1 | 50 (≈ 220 µM) | 25 (≈ 110 µM) | 200 (≈ 880 µM) | 200 (≈ 880 µM) |  | 
2 | CCNc1nn2c(-c3ccc([N+](=O)[O-])o3)nnc2s1 | 25 (≈ 89.2 µM) | 25 (≈ 89.2 µM) | 100 (≈ 357 µM) | 200 (≈ 714 µM) |  | 
3 | CCCCNc1nn2c(-c3ccc([N+](=O)[O-])o3)nnc2s1 | 25 (≈ 81.1 µM) | 25 (≈ 81.1 µM) | 200 (≈ 649 µM) | 100 (≈ 324 µM) |  | 
4 | O=[N+]([O-])c1ccc(-c2nnc3sc(Nc4ccccc4)nn23)o1 | 25 (≈ 76.1 µM) | 50 (≈ 152 µM) | 50 (≈ 152 µM) | 100 (≈ 305 µM) | 4.23 (≈ 12.9 µM) | 4.38 (≈ 13.3 µM)
5 | O=[N+]([O-])c1ccc(-c2nnc3sc(Nc4ccc(F)cc4)nn23)o1 | 25 (≈ 72.2 µM) | 25 (≈ 72.2 µM) | 50 (≈ 144 µM) | 100 (≈ 289 µM) | 11.3 (≈ 32.6 µM) | 8.91 (≈ 25.7 µM)
6 | CCc1ccc(Nc2nn3c(-c4ccc([N+](=O)[O-])o4)nnc3s2)cc1 | 25 (≈ 70.2 µM) | 25 (≈ 70.2 µM) | 50 (≈ 140 µM) | 50 (≈ 140 µM) | 3.78 (≈ 10.6 µM) | 6.65 (≈ 18.7 µM)
7 | O=[N+]([O-])c1ccc(-c2nnc3n2N=C(c2ccc(Cl)cc2)CS3)o1 | 25 (≈ 69.1 µM) | 25 (≈ 69.1 µM) | 200 (≈ 553 µM) | 200 (≈ 553 µM) |  | 
8 | O=[N+]([O-])c1ccc(-c2nnc3n2N=C(c2ccc(Br)cc2)CS3)o1 | 25 (≈ 61.5 µM) | 25 (≈ 61.5 µM) | 200 (≈ 492 µM) | 200 (≈ 492 µM) |  | 
9 | COc1ccc(C2=Nn3c(nnc3-c3ccc([N+](=O)[O-])o3)SC2)cc1 | 50 (≈ 140 µM) | 25 (≈ 70 µM) | 200 (≈ 560 µM) | 200 (≈ 560 µM) |  | 
10 | CC1(C)S[C@@H]2[C@H](NC(=O)[C@H](N)c3ccccc3)C(=O)N2[C@H]1C(=O)O [AMPICILLIN] | 25 (≈ 71.5 µM) | 12.5 (≈ 35.8 µM) | 50 (≈ 143 µM) | 25 (≈ 71.5 µM) |  | 
11 | COc1cccc2c1C(=O)c1c(O)c3c(c(O)c1C2=O)C[C@@](O)(C(=O)CO)C[C@@H]3O[C@H]1C[C@H](N)[C@H](O)[C@H](C)O1 [DOXORUBICIN] |  |  |  |  | 5.5 (≈ 10.1 µM) | 3.73 (≈ 6.86 µM)

More lines, main results first:

Row | MIC [1] [µg/mL] | MIC [2] [µg/mL] | Structure (SMILES) | MBC [1] [µg/mL] | MBC [2] [µg/mL] | IC50 [3] [µg/mL] | IC50 [4] [µg/mL]
12 | 25 (≈ 82.2 µM) | 25 (≈ 82.2 µM) | O=[N+]([O-])c1ccc(-c2nnc3n2NC(c2ccc[nH]2)S3)o1 (stereo unspecified) | 200 (≈ 657 µM) | 200 (≈ 657 µM) |  | 
13 | 25 (≈ 81.9 µM) | 25 (≈ 81.9 µM) | O=[N+]([O-])c1ccc(-c2nnc3n2NC(c2ccco2)S3)o1 (stereo unspecified) | 200 (≈ 655 µM) | 200 (≈ 655 µM) |  | 
14 | 25 (≈ 71.4 µM) | 25 (≈ 71.4 µM) | O=[N+]([O-])c1ccc(-c2nnc3n2NC(c2ccc([N+](=O)[O-])o2)S3)o1 (stereo unspecified) | 200 (≈ 571 µM) | 200 (≈ 571 µM) |  | 
15 | 25 (≈ 77.8 µM) | 50 (≈ 156 µM) | O=[N+]([O-])c1ccc(-c2nnc3n2NC(c2cccs2)S3)o1 (stereo unspecified) | 200 (≈ 622 µM) | 200 (≈ 622 µM) |  | 
16 | 25 (≈ 68.2 µM) | 50 (≈ 136 µM) | O=[N+]([O-])c1ccc(-c2nnc3n2NC(c2ccc([N+](=O)[O-])s2)S3)o1 (stereo unspecified) | 200 (≈ 546 µM) | 200 (≈ 546 µM) |  | 
17 | 100 (≈ 306 µM) | 50 (≈ 153 µM) | O=[N+]([O-])c1ccc(-c2nnc3n2N=C(c2ccccc2)CS3)o1 | 200 (≈ 611 µM) | 200 (≈ 611 µM) |  | 
18 | 50 (≈ 134 µM) | 25 (≈ 67.1 µM) | O=[N+]([O-])c1ccc(C2=Nn3c(nnc3-c3ccc([N+](=O)[O-])o3)SC2)cc1 | 100 (≈ 269 µM) | 200 (≈ 537 µM) |  | 
